Data as given in ChEMBL document CHEMBL2021842, “COMPARE analysis of the toxicity of an iminoquinone derivative of the imidazo[5,4-f]benzimidazoles with NAD(P)H:quinone oxidoreductase 1 (NQO1) activity and computational docking of quinones as NQO1 substrates” (Bioorg Med Chem, 2012).

Experiments:
HeLa = assay: Cytotoxicity against human HeLa cells assessed as reduction in mean cell viability after 72 hrs by MTT assay; format: functional, cell-based
Summary of the method: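 HeLa-CCL-2 cells in DMEM with 10% heat-inactivated FBS, 2 mM L-glutamine and nonessential amino acids. Plated at 1000 cells/well with 24 h adherence. Treated in ethanol (1% final) for 72 h at 37 °C under 5% CO₂, with ethanol controls. Absorbance of DMSO-dissolved formazan at 550 nm, 690 nm reference. IC₅₀ by nonlinear regression of percent viability.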

DU-145 [1] = assay: Cytotoxicity against human DU145 cells assessed as reduction in mean cell viability after 72 hrs by MTT assay; format: functional, cell-based; conditions: DU-145, 72 h
Summary of the method: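 DU-145 prostate cells in RPMI-1640 with 10% heat-inactivated FBS, penicillin–streptomycin and 2 mM L-glutamine. Seeded at 2000 cells/well and left 24 h to adhere. Compound added in ethanol (1% final) for 72 h at 37 °C, 5% CO₂, with ethanol-only controls. Formazan dissolved in DMSO and read at 550 nm (690 nm reference). IC₅₀ derived by nonlinear regression of viability versus vehicle.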

CCRF-CEM = assay: Growth inhibition of human CCRF-CEM cells assessed as cell growth at 10 uM relative to untreated control; format: functional; conditions: read-out: Activity
Summary of the method: (§1)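 NCI DTP 60-cell-line screen, first stage: a single 10 µM dose of compound given to the human tumour panel. Result reported as percent growth relative to control, on a mean growth graph.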

HL-60(TB) = assay: Growth inhibition of human HL-60(TB) cells assessed as cell growth at 10 uM relative to untreated control; format: functional; conditions: read-out: Activity
Summary of the method: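 NCI DTP NCI-60 screen, first stage: a single dose applied to 60 human tumour cell lines from nine tissue types. Output is reported as growth %.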

K562 = assay: Growth inhibition of human K562 cells assessed as cell growth at 10 uM relative to untreated control; format: functional; conditions: read-out: Activity; summary of the method: as §1
[2] = Growth inhibition of human […] cells assessed as cell growth at 10 uM relative to untreated control; format: functional; conditions: read-out: Activity
Summary of the method: (§2)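 First stage of the NCI DTP 60 human tumour cell-line screen. Cells were exposed to a single dose of 10 µM. Output is reported as growth % relative to control.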

SR = assay: Growth inhibition of human SR cells assessed as cell growth at 10 uM relative to untreated control; format: functional; conditions: read-out: Activity
Summary of the method: (§3)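 This is the first stage of the NCI DTP 60-human-tumour-cell-line screen, covering nine tissue types. Cells receive a single dose of the test compound, and the output is reported as mean growth %.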

A549 = assay: Growth inhibition of human A549 cells assessed as cell growth at 10 uM relative to untreated control; format: functional; conditions: read-out: Activity; summary of the method: as §1
HOP-62 = assay: Growth inhibition of human HOP62 cells assessed as cell growth at 10 uM relative to untreated control; format: functional; conditions: read-out: Activity; summary of the method: as §1
NCI-H226 = assay: Growth inhibition of human NCI-H226 cells assessed as cell growth at 10 uM relative to untreated control; format: functional; conditions: read-out: Activity; summary of the method: as §2
NCI-H23 = assay: Growth inhibition of human NCI-H23 cells assessed as cell growth at 10 uM relative to untreated control; format: functional; conditions: read-out: Activity; summary of the method: as §2
NCI-H322M = assay: Growth inhibition of human NCI-H322M cells assessed as cell growth at 10 uM relative to untreated control; format: functional; conditions: read-out: Activity; summary of the method: as §2
COLO 205 = assay: Growth inhibition of human COLO205 cells assessed as cell growth at 10 uM relative to untreated control; format: functional; conditions: read-out: Activity; summary of the method: as §1
HCT-15 = assay: Growth inhibition of human HCT15 cells assessed as cell growth at 10 uM relative to untreated control; format: functional; conditions: read-out: Activity; summary of the method: as §1
KM12 = assay: Growth inhibition of human KM12 cells assessed as cell growth at 10 uM relative to untreated control; format: functional; conditions: read-out: Activity; summary of the method: as §1
SW-620 = assay: Growth inhibition of human SW620 cells assessed as cell growth at 10 uM relative to untreated control; format: functional; conditions: read-out: Activity; summary of the method: as §3
SF-539 = assay: Growth inhibition of human SF539 cells assessed as cell growth at 10 uM relative to untreated control; format: functional; conditions: read-out: Activity; summary of the method: as §2
SNB-19 = assay: Growth inhibition of human SNB19 cells assessed as cell growth at 10 uM relative to untreated control; format: functional; conditions: read-out: Activity; summary of the method: as §3
U-251 = assay: Growth inhibition of human U251 cells assessed as cell growth at 10 uM relative to untreated control; format: functional; conditions: read-out: Activity; summary of the method: as §3
LOX IMVI = assay: Growth inhibition of human LOXIMVI cells assessed as cell growth at 10 uM relative to untreated control; format: functional; conditions: read-out: Activity; summary of the method: as §1
M14 = assay: Growth inhibition of human M14 cells assessed as cell growth at 10 uM relative to untreated control; format: functional; conditions: read-out: Activity; summary of the method: as §1
SK-MEL-5 = assay: Growth inhibition of human SK-MEL-5 cells assessed as cell growth at 10 uM relative to untreated control; format: functional; conditions: read-out: Activity; summary of the method: as §2
UACC-257 = assay: Growth inhibition of human UACC257 cells assessed as cell growth at 10 uM relative to untreated control; format: functional; conditions: read-out: Activity; summary of the method: as §3
UACC-62 = assay: Growth inhibition of human UACC62 cells assessed as cell growth at 10 uM relative to untreated control; format: functional; conditions: read-out: Activity; summary of the method: as §3
OVCAR-3 = assay: Growth inhibition of human OVCAR3 cells assessed as cell growth at 10 uM relative to untreated control; format: functional; conditions: read-out: Activity; summary of the method: as §2
OVCAR-4 = assay: Growth inhibition of human OVCAR4 cells assessed as cell growth at 10 uM relative to untreated control; format: functional; conditions: read-out: Activity; summary of the method: as §2
OVCAR-5 = assay: Growth inhibition of human OVCAR5 cells assessed as cell growth at 10 uM relative to untreated control; format: functional; conditions: read-out: Activity; summary of the method: as §2
OVCAR-8 = assay: Growth inhibition of human OVCAR8 cells assessed as cell growth at 10 uM relative to untreated control; format: functional; conditions: read-out: Activity; summary of the method: as §2
786-0 = assay: Growth inhibition of human 786-0 cells assessed as cell growth at 10 uM relative to untreated control; format: functional; conditions: read-out: Activity; summary of the method: as §1
A498 = assay: Growth inhibition of human A498 cells assessed as cell growth at 10 uM relative to untreated control; format: functional; conditions: read-out: Activity; summary of the method: as §1
ACHN = assay: Growth inhibition of human ACHN cells assessed as cell growth at 10 uM relative to untreated control; format: functional; conditions: read-out: Activity; summary of the method: as §1
CAKI-1 = assay: Growth inhibition of human Caki1 cells assessed as cell growth at 10 uM relative to untreated control; format: functional; conditions: read-out: Activity; summary of the method: as §1
RXF 393 = assay: Growth inhibition of human RXF393 cells assessed as cell growth at 10 uM relative to untreated control; format: functional; conditions: read-out: Activity; summary of the method: as §2
SN12C = assay: Growth inhibition of human SN12C cells assessed as cell growth at 10 uM relative to untreated control; format: functional; conditions: read-out: Activity; summary of the method: as §3
TK-10 = assay: Growth inhibition of human TK10 cells assessed as cell growth at 10 uM relative to untreated control; format: functional; conditions: read-out: Activity; summary of the method: as §3
UO-31 = assay: Growth inhibition of human UO31 cells assessed as cell growth at 10 uM relative to untreated control; format: functional; conditions: read-out: Activity; summary of the method: as §3
PC-3 = assay: Growth inhibition of human PC3 cells assessed as cell growth at 10 uM relative to untreated control; format: functional; conditions: read-out: Activity; summary of the method: as §2
DU-145 [3] = assay: Growth inhibition of human DU145 cells assessed as cell growth at 10 uM relative to untreated control; format: functional; conditions: read-out: Activity; summary of the method: as §1
MDA-MB-231 = assay: Growth inhibition of human MDA-MB-231 cells assessed as cell growth at 10 uM relative to untreated control; format: functional; conditions: read-out: Activity; summary of the method: as §2
T47D = assay: Growth inhibition of human T47D cells assessed as cell growth at 10 uM relative to untreated control; format: functional; conditions: read-out: Activity; summary of the method: as §3

Structure (SMILES): N=C1c2nc3n(c2C(=O)c2nc4n(c21)CCCC4)CCCC3
- IC50 (HeLa): 1550 nM
- IC50 (DU-145 [1]): 300 nM
- growth at 10 µM (CCRF-CEM): 92.9%
- growth at 10 µM (HL-60(TB)): 96.3%
- growth at 10 µM (K562): 81.4%
- growth at 10 µM [2]: 82.2%
- growth at 10 µM (SR): 69.5%
- growth at 10 µM (A549): -30.6%
- growth at 10 µM (HOP-62): 52.3%
- growth at 10 µM (NCI-H226): 57.1%
- growth at 10 µM (NCI-H23): -70.4%
- growth at 10 µM (NCI-H322M): 27.7%
- growth at 10 µM (COLO 205): -88.6%
- growth at 10 µM (HCT-15): 6.18%
- growth at 10 µM (KM12): 66.7%
- growth at 10 µM (SW-620): 23.7%
- growth at 10 µM (SF-539): -21.7%
- growth at 10 µM (SNB-19): 30%
- growth at 10 µM (U-251): 50.6%
- growth at 10 µM (LOX IMVI): -68%
- growth at 10 µM (M14): -95.6%
- growth at 10 µM (SK-MEL-5): -98%
- growth at 10 µM (UACC-257): -6.6%
- growth at 10 µM (UACC-62): -85.1%
- growth at 10 µM (OVCAR-3): 98.4%
- growth at 10 µM (OVCAR-4): 96.2%
- growth at 10 µM (OVCAR-5): -57.8%
- growth at 10 µM (OVCAR-8): 91.5%
- growth at 10 µM (786-0): 89%
- growth at 10 µM (A498): 52%
- growth at 10 µM (ACHN): 69.4%
- growth at 10 µM (CAKI-1): 88.8%
- growth at 10 µM (RXF 393): 94.8%
- growth at 10 µM (SN12C): -86.1%
- growth at 10 µM (TK-10): 128%
- growth at 10 µM (UO-31): 46.9%
- growth at 10 µM (PC-3): 90.5%
- growth at 10 µM (DU-145 [3]): -93.9%
- growth at 10 µM (MDA-MB-231): 82.6%
- growth at 10 µM (T47D): 71.9%

Structure (SMILES): O=C1c2nc3n(c2C(=O)c2nc4n(c21)CCCC4)CCCC3
- IC50 (HeLa): 1670 nM
- IC50 (DU-145 [1]): 1990 nM
- growth at 10 µM (CCRF-CEM): 103%
- growth at 10 µM (HL-60(TB)): 107%
- growth at 10 µM (K562): 107%
- growth at 10 µM [2]: 97.6%
- growth at 10 µM (SR): 101%
- growth at 10 µM (A549): 99.7%
- growth at 10 µM (HOP-62): 112%
- growth at 10 µM (NCI-H226): 111%
- growth at 10 µM (NCI-H23): 100%
- growth at 10 µM (NCI-H322M): 106%
- growth at 10 µM (COLO 205): 116%
- growth at 10 µM (HCT-15): 103%
- growth at 10 µM (KM12): 92.1%
- growth at 10 µM (SW-620): 104%
- growth at 10 µM (SF-539): 121%
- growth at 10 µM (SNB-19): 98.6%
- growth at 10 µM (U-251): 97.5%
- growth at 10 µM (LOX IMVI): 96.1%
- growth at 10 µM (M14): 108%
- growth at 10 µM (SK-MEL-5): 87.6%
- growth at 10 µM (UACC-257): 96.9%
- growth at 10 µM (UACC-62): 99.8%
- growth at 10 µM (OVCAR-3): 97%
- growth at 10 µM (OVCAR-4): 100%
- growth at 10 µM (OVCAR-5): 110%
- growth at 10 µM (OVCAR-8): 103%
- growth at 10 µM (786-0): 111%
- growth at 10 µM (A498): 99.9%
- growth at 10 µM (ACHN): 99%
- growth at 10 µM (CAKI-1): 90.7%
- growth at 10 µM (RXF 393): 107%
- growth at 10 µM (SN12C): 99.6%
- growth at 10 µM (TK-10): 100%
- growth at 10 µM (UO-31): 90.9%
- growth at 10 µM (PC-3): 102%
- growth at 10 µM (DU-145 [3]): 101%
- growth at 10 µM (MDA-MB-231): 96.8%
- growth at 10 µM (T47D): 99.3%
